# Assay results gathered from unrelated publications.
# Target: Proto-oncogene tyrosine-protein kinase Src (SRC, Homo sapiens, UniProt P12931)
Structure (SMILES),assay,conditions,remaining binding [%]
CC1CCCN1c1nccc(-c2cnn3ncccc23)n1 (stereo not shown),binding,1 µM,100
FC(F)(F)Oc1cccc(-c2cnc3ccc(-c4ccncc4)nn23)c1,"binding, competition with immobilised ligand",5 µM,56
COc1ccnn2ncc(-c3ccnc(N(C)C)n3)c12,binding,1 µM,100
Cc1cc(-n2nc(Cc3cc(F)cc(C(F)(F)F)c3)nc2C)ccc1C(N)=O,"cell-free assay, competition with immobilised ligand",1 µM,95
CN(C)c1nccc(-c2cnc3ncccn23)n1,binding,1 µM,89
CCOC(=O)c1cc2cc(-c3cc(C(=O)NCc4ccc(C(=O)O)cc4)nn3C)ccc2[nH]1,"cell-free assay, competition with immobilised ligand",0.1 µM,93
N#Cc1ccccc1CSc1nnc2c(n1)[nH]c1ccccc12,"binding, competition with immobilised ligand",10 µM,100
c1cncc(-c2cccc(Nc3nccc(NC4CCCCC4)n3)c2)c1,"binding, competition with immobilised ligand",10 µM,2.2
N[C@@H]1CCN(c2nccc(-c3cnn4ncccc34)n2)C1,binding,1 µM,100
Cc1c[nH]c2nccc(Oc3c(F)cc(Nc4cc(Cl)nc(N)n4)cc3F)c12,"cell-free assay, competition with immobilised ligand",0.1 µM,100
COc1cnc(Nc2cccc(S(N)(=O)=O)c2)nc1N1CCN(c2ccccc2)CC1,"binding, competition with immobilised ligand",1 µM,100
CN(C)c1nccc(-c2cnn3ncccc23)n1,binding,1 µM,100
O=C(c1ccc(Nc2ncc(Cl)c(-c3ccc(Cl)s3)n2)cc1)N1CCC(N2CCCC2)CC1,"binding, competition with immobilised ligand",1 µM,77
C[C@@H](c1cccc(C#N)c1)n1cc(Cl)cc(C(N)=O)c1=N,"cell-free assay, competition with immobilised ligand",1 µM,99
O=C(NCCCN1CCOCC1)c1ccc(Nc2ncc(Cl)c(-c3ccc(Cl)s3)n2)cc1,"binding, competition with immobilised ligand",1 µM,100
O=c1nc(-c2ccccn2)sc2ccccc12,"cell-free assay, competition with immobilised ligand",1 µM,92
O=C(NCC1CCOCC1)c1n[nH]cc1NC(=O)c1c(F)cccc1F,"binding, competition with immobilised ligand",1 µM,86
COc1cc(-c2cn(C3CCc4ccccc4N(CC(F)(F)F)C3=O)nn2)ccc1-n1ccc(C)n1 (stereo not shown),"cell-free assay, competition with immobilised ligand",1 µM,100
CN(CCCC(F)(F)F)c1nccc(-c2cnn3ncccc23)n1,binding,1 µM,100
COc1cnc(Nc2cccc(S(N)(=O)=O)c2)nc1N1CCN(c2ccccc2)C(=O)C1,"binding, competition with immobilised ligand",1 µM,100
C[C@H]1CCN(c2nccc(-c3cnn4ncccc34)n2)C1,binding,1 µM,100
CN([C@@H]1CCc2c(CC(=O)O)c3cc(S(C)(=O)=O)ccc3n2C1)S(=O)(=O)c1ccc(F)cc1,"cell-free assay, competition with immobilised ligand",1 µM,96
O=C(c1ccc(Nc2nccc(-c3cc4ccccc4s3)n2)cc1)N1CCC(N2CCCC2)CC1,"binding, competition with immobilised ligand",1 µM,63
COC(=O)Nc1nc2ccc(C(=O)c3ccccc3)cc2[nH]1,"cell-free assay, competition with immobilised ligand",10 µM,34
O=C(Nc1cccnn1)N1CC(C/C=C/c2cncc(Oc3ccc(C(F)(F)F)cn3)n2)C1,"cell-free assay, competition with immobilised ligand",1 µM,100
